# Measured values from PubChem BioAssay.
# Active and inactive are the calls of the source.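 The calls were made as follows, unless noted: active = duplicate-averaged activation above buffer control mean plus 5 SD of those controls; inactive = the rest.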
# Tests used:
# [1] = thallium flux activation in parental CHO cells, counter-screen for KCNQ1 potentiator project (AID 493006); conditions: parental CHO-K1 cells, FluxOR thallium flux, at 10 µM; hits give high values
# Procedure, shortened: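 Assay system: parental CHO-K1 cells lacking KCNQ1, loaded with FluxOR thallium dye; timing: dye 90 min RT, compound 20 min RT; signal: kinetic thallium-flux fluorescence; repeats: duplicate wells per compound, percent values averaged; benchmarks: buffer and R-L3 controls; reagent: Potassium/thallium depolarization pulse; read-out: fluorescence change ratio scaled 0% buffer, 100% R-L3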
# [2] = target: Potassium voltage-gated channel subfamily KQT member 1 (Homo sapiens) (UniProt P51787); assay: KCNQ1 potassium channel potentiators, confirmation, FluxOR thallium flux, CHO cells, duplicates (AID 493007;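 active = potentiation averaged over duplicate wells exceeding buffer-only control mean by more than 3 SD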;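 as to outcome: cells depolarized by a potassium plus thallium sulfate stimulus after compound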); conditions: KCNQ1 cell line, FluxOR thallium flux fluorescence, at 10 µM; hits give high values, % of reference activator effect, buffer zero
# Potassium voltage-gated channel subfamily KQT member 1 (Homo sapiens), sequence (P51787 whole entry, looked up): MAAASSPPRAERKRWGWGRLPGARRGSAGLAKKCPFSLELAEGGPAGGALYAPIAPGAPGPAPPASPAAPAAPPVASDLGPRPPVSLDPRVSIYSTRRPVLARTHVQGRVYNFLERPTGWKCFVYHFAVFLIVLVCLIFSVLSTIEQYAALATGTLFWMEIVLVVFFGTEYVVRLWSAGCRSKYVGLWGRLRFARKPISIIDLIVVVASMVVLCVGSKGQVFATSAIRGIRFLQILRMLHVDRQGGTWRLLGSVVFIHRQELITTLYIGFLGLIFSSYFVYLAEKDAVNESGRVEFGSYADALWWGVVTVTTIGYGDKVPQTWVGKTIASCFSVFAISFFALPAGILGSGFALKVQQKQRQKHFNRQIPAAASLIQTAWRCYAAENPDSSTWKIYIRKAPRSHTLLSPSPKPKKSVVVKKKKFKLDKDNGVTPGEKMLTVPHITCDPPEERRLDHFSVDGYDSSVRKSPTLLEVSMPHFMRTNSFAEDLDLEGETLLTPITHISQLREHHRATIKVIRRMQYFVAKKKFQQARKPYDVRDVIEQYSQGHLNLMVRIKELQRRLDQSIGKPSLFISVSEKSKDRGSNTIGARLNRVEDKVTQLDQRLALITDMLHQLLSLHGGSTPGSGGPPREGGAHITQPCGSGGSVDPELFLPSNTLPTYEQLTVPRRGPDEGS
# Procedure, shortened: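 material = CHO cells stably expressing the KCNQ1 potassium channel | repeats = duplicate wells per compound | measure = percent activation between buffer and R-L3 responses | signal = FluxOR thallium-flux fluorescence, kinetic read | schedule = FluxOR dye loading 90 min, compound exposure 20 min, room temperature | control set = buffer and R-L3 controls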
# [3] = target: Potassium voltage-gated channel subfamily KQT member 2 (Rattus norvegicus) (UniProt O88943); assay: rat KCNQ2 channel potentiation, selectivity assay for KCNQ1 potentiator project, KCNQ2-CHO-K1 cells (AID 493009;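 active = mean duplicate potentiation above the buffer control mean plus 5 SD of buffer wells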;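 also: assay conditions were tuned for KCNQ1 rather than KCNQ2 modulators; signal is max minus min fluorescence divided by baseline after thallium stimulus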); conditions: FluxOR thallium flux fluorescence, at 10 µM; hits give high values, scaled: buffer 0, activator control 100
# Potassium voltage-gated channel subfamily KQT member 2 (Rattus norvegicus), sequence (O88943 whole entry, looked up): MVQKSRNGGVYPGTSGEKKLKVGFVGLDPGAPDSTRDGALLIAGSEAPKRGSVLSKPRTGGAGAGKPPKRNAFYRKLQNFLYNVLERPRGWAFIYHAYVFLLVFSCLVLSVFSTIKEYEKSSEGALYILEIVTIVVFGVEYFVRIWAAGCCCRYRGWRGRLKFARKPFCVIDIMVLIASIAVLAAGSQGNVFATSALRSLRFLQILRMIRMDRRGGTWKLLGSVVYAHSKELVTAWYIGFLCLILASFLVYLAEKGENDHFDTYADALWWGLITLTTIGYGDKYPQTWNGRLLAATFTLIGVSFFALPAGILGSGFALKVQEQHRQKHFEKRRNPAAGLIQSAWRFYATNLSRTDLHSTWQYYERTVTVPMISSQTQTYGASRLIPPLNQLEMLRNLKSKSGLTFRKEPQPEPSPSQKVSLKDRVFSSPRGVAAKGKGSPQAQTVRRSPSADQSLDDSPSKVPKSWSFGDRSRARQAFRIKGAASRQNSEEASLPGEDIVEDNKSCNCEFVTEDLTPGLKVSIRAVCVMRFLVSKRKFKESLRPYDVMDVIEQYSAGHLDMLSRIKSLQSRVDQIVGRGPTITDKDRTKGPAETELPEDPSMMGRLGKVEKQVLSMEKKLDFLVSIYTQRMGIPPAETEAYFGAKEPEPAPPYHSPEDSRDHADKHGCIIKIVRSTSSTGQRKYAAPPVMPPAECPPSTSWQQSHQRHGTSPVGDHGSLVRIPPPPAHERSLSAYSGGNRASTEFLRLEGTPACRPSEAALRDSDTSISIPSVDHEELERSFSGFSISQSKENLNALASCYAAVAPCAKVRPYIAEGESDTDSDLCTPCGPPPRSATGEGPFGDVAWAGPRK
# [4] = target: Potassium voltage-gated channel subfamily KQT member 1 (Homo sapiens) (UniProt P51787); assay: KCNQ1 channel current potentiators, confirmation, orthogonal assay for KCNQ1 potentiator project, IonWorks patch clamp, KCNQ1-CHO cells (AID 493184;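 active = current rise at least 3 SD above the untreated control mean in each of two repeat wells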;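 as to current potentiation: percent change of the same well's current before compound addition so 0% = no change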); conditions: automated patch clamp current, at 10 µM; hits give high values
# Procedure, shortened: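 Assay system – CHO cells carrying KCNQ1 · Medium – pH 7.4 external bath · Probe or stimulus – depolarizing pulse to +40 mV from -90 mV · Compound dosing – one dose, 10 µM final · Measured by – automated perforated-patch electrophysiology · Measure – % potentiation of steady-state current relative to pre-compound · Repeats – two replicates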
# [5] = target: Potassium voltage-gated channel subfamily E member 1 (Homo sapiens) + Potassium voltage-gated channel subfamily KQT member 1 (Homo sapiens) (UniProt P15382+P51787); assay: KCNQ1/KCNE1 complex potentiators, confirmation, selectivity assay for KCNQ1 potentiator project, thallium flux, CHO-K1 KCNQ1/E1 cells (AID 493186;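 active = mean duplicate activation above the buffer control mean plus 5 SD of those controls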); conditions: FluxOR thallium flux, at 10 µM; hits give high values
# Potassium voltage-gated channel subfamily E member 1 (Homo sapiens) + Potassium voltage-gated channel subfamily KQT member 1 (Homo sapiens), sequence (P51787 whole entry, looked up): as the sequence (P51787 whole entry, looked up) above
# Procedure, shortened: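 Assay system: CHO-K1 cells with KCNQ1/E1 | Dosing: Single compound concentration per well | Incubation: Dye 90 min, compound 20 min, room temperature | Measured by: FluxOR Tl+ flux fluorescence, kinetic read | Controls: Buffer low control, R-L3 high control | Replicates: Duplicate wells per compound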
Structure (SMILES),outcome [1],outcome [2],outcome [3],outcome [4],outcome [5],potentiation [2],potentiation [3],current potentiation [4]
CC(NC(=O)c1ccccc1Cl)C1CC2CCC1C2 (stereo not given),inactive,inactive,inactive,inactive,inactive,–,–,–
CCSc1nnc(-c2ccncc2)n1Cc1ccccc1,inactive,inactive,inactive,inactive,inactive,–,–,–
COc1cc(O)c2c(=O)c(-c3ccc(O[C@@H]4O[C@H](CO)[C@@H](O)[C@H](O)[C@H]4O)cc3)coc2c1,inactive,inactive,inactive,inactive,inactive,–,–,–
COc1ccc(OC)c(NC(=S)N2CCC(C(O)(c3ccccc3)c3ccccc3)CC2)c1,inactive,–,–,inactive,inactive,43% (active),174% (active),–
CCOC(=O)COc1cc(-n2c(=S)[nH]c3cc(OC)c(OC)cc3c2=O)c(Cl)cc1Cl,inactive,–,inactive,inactive,inactive,31.5% (active),–,–
Cc1cc(C(=O)NCc2ccc(S(N)(=O)=O)cc2)ccc1[N+](=O)[O-],inactive,inactive,inactive,inactive,inactive,–,–,–
COc1ccc(-c2csc(NC(=S)NC(=O)c3ccco3)n2)cc1Br,inactive,–,inactive,inactive,inactive,25% (active),–,–
COc1ccc(C(=O)N=C2CCC(C#N)=C3c4cc(OC)c(OC)cc4CCN23)cc1,inactive,–,inactive,inactive,inactive,34.5% (active),–,–
O=C(NC(=S)Nc1ccccc1N1CCCC1)c1ccc(-c2cccc([N+](=O)[O-])c2)o1,inactive,inactive,inactive,inactive,inactive,–,–,–
COc1ccc(C2SCC(=O)N2c2nc3ccccc3s2)cc1 (stereo not given),inactive,inactive,inactive,–,inactive,–,–,26.4% (active)
CCn1c(CN2CCN(c3ccc(OC)cc3)CC2)nc2cc(S(=O)(=O)N(C)C)ccc21,inactive,inactive,inactive,inactive,inactive,–,–,–
CCc1ccc(NC(=S)NC2CC3CCCC(C2)N3Cc2cccs2)cc1 (stereo not given),inactive,inactive,inactive,inactive,inactive,–,–,–
COc1ccc(OCC(=O)NC(=S)NNC(=O)COc2ccc(Br)cc2Cl)cc1,inactive,–,inactive,inactive,inactive,18.5% (active),–,–
COC1(c2ccccc2)NC(=S)NN=C1c1ccccc1 (stereo not given),inactive,inactive,inactive,inactive,inactive,–,–,–
COc1cc(/C=N/Nc2nc(N3CCCC3)nc(N3CCCC3)n2)ccc1OCc1ccccc1F,inactive,inactive,inactive,inactive,inactive,–,–,–
CCOc1cc(CN2CCOCC2)cc(C(C)=O)c1,inactive,–,inactive,inactive,inactive,23.5% (active),–,–

Structure (SMILES),outcome [1],outcome [2],outcome [3],outcome [4],outcome [5],potentiation [2],potentiation [3],current potentiation [4]
Cc1cc(C)c2c(=O)n(CC(=O)Nc3ccc(Cl)cc3)sc2n1,inactive,–,inactive,inactive,inactive,25% (active),–,–
COC(=O)c1sc(NC(=S)NC(=O)c2ccccc2)nc1C,inactive,inactive,inactive,inactive,inactive,–,–,–
N#Cc1ccccc1OCCN1C(=O)c2ccccc2C1=O,inactive,inactive,inactive,inactive,inactive,–,–,–
N/C(=N\OC(=O)c1cccc2ccccc12)c1ccc(Br)cc1,inactive,inactive,inactive,inactive,inactive,–,–,–
Nc1nnc(SCC(=O)N2CCN(c3ccccc3)CC2)n1-c1ccccc1,inactive,inactive,inactive,inactive,inactive,–,–,–
CCOC(=O)C1CCCN(C(=O)Cn2sc3nc(C)cc(C)c3c2=O)C1 (stereo not given),inactive,inactive,inactive,inactive,inactive,–,–,–
CN(C)c1ccnc(N(Cc2ccccc2)Cc2ccccc2)c1C#N,inactive,inactive,inactive,inactive,inactive,–,–,–
O=C(Nc1ccc(Cl)cc1C(F)(F)F)C(Sc1cccc[n+]1[O-])c1ccccc1 (stereo not given),inactive,inactive,inactive,inactive,inactive,–,–,–
CC(c1nccs1)N(C)C(=O)CCc1nnc(Cc2c[nH]c3ccccc23)o1 (stereo not given),inactive,inactive,inactive,inactive,inactive,–,–,–
CC1(c2ccc(OC(F)F)cc2)NC(=O)N(CC(=O)Nc2ccc3c(c2)OCO3)C1=O (stereo not given),inactive,inactive,inactive,inactive,inactive,–,–,–
O=C(Nc1cccnc1)NC1CCCCC1,inactive,inactive,inactive,inactive,inactive,–,–,–
Oc1c(Cl)cc(Cl)cc1/C=N/NC(=S)NC1CC2C=CC1C2 (stereo not given),inactive,inactive,inactive,inactive,inactive,–,–,–
O=C(NC(=S)Nc1ccc(CN2CCOCC2)cc1)c1ccc(-c2cccc(Cl)c2)o1,inactive,–,–,inactive,inactive,64% (active),144% (active),–
Fc1ccc(-n2cc(-c3ccccc3)c3c(=S)nc[nH]c32)cc1,inactive,–,inactive,inactive,inactive,108% (active),–,–
COc1cccc(/C=N/n2c(SC)nnc2-c2ccccc2)c1O,inactive,inactive,inactive,inactive,inactive,–,–,–
